According to ChEMBL document CHEMBL4028826, “Virtual screen to NMR (VS2NMR): Discovery of fragment hits for the CBP bromodomain” (Bioorg Med Chem Lett, 2017):

What was measured:
CREB-binding protein [1] = molecular target: T1, CREB-binding protein (Homo sapiens, UniProt Q92793); assay: Residual binding of human CBP expressed in Escherichia coli to histone H4 tetraacetylated peptide at 0.5 mM by Alphascreen assay relative to control
Target sequence in this assay (Q92793 2-2442 limits assumed): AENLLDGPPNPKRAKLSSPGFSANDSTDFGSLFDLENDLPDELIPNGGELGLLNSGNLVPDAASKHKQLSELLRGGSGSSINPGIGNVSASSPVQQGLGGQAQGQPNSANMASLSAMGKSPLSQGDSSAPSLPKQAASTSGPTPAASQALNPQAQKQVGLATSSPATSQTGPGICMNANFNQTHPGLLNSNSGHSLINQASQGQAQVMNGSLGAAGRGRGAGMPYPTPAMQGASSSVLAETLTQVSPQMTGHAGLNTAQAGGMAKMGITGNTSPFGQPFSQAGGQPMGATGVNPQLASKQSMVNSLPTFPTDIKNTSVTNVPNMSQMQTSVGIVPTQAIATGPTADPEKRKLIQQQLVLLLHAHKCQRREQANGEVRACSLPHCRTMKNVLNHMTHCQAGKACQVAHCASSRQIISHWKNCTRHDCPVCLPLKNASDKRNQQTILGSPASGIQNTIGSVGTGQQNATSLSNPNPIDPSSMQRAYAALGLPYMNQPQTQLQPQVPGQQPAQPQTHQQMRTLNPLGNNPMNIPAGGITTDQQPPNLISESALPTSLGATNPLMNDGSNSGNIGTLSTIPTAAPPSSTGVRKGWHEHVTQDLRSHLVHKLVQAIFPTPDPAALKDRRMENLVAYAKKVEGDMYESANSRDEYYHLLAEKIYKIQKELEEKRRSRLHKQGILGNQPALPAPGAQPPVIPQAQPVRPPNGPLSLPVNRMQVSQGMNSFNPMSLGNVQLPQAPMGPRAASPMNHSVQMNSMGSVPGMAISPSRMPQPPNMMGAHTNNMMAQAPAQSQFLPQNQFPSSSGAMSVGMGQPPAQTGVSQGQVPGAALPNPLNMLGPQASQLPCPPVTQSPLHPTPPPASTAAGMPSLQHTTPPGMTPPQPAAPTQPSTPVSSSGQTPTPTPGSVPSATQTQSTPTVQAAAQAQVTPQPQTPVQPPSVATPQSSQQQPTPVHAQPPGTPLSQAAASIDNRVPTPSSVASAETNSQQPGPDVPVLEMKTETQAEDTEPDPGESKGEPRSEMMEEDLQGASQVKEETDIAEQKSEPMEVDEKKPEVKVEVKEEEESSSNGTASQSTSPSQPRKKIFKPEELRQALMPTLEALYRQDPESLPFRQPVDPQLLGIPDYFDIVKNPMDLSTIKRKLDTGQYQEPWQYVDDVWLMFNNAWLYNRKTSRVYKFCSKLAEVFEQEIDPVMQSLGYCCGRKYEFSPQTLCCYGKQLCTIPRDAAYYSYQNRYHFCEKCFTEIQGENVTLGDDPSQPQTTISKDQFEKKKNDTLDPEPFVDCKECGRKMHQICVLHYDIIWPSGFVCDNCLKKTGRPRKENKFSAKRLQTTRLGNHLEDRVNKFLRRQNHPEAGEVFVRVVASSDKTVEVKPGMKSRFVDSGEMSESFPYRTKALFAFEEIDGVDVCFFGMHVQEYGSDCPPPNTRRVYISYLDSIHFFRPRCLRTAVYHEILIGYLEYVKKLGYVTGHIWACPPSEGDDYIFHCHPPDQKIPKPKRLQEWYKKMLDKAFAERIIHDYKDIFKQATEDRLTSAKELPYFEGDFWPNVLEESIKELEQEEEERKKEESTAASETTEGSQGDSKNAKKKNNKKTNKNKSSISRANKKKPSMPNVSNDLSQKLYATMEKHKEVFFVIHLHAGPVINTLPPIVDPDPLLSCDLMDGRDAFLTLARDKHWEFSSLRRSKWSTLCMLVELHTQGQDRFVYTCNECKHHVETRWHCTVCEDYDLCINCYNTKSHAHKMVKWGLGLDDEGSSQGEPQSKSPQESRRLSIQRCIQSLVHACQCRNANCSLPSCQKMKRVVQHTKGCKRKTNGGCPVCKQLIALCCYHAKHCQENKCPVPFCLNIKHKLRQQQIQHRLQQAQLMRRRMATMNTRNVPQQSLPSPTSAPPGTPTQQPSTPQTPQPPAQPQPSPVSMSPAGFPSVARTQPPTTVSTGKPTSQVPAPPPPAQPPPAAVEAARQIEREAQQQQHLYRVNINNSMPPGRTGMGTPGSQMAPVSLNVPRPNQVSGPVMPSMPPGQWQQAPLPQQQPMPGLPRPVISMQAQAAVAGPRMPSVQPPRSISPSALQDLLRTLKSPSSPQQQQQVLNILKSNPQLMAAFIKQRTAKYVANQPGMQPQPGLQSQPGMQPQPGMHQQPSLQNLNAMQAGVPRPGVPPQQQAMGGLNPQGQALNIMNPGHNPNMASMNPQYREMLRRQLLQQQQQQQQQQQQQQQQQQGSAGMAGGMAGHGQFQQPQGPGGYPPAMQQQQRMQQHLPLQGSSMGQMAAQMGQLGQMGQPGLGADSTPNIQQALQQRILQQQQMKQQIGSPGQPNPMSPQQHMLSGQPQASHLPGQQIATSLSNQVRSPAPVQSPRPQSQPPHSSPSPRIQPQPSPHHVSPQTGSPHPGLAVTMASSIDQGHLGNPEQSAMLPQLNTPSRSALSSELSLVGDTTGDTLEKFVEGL

[2] = molecular target: Histone acetyltransferase p300 (Homo sapiens) (UniProt Q09472); assay: Binding affinity to EP300 (unknown origin) assessed as change in melting temperature at 1 mM by differential scanning fluorimetric method
Summary of the method: (§1)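 Differential scanning fluorimetry with bromodomain at 2 μM and ligand at 1 mM. The reported shift in melting temperature is the median of at least nine measurements for each ligand/bromodomain pair.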

CREB-binding protein [3] = molecular target: T1, CREB-binding protein; assay: Binding affinity to CBP (unknown origin) assessed as change in melting temperature at 1 mM by differential scanning fluorimetric method
Summary of the method: as §1
Target sequence in this assay (Q92793 2-2442 limits assumed): as above

CREB-binding protein [4] = molecular target: T1, CREB-binding protein; assay: Inhibition of histone H4 tetraacetylated peptide binding to human CBP by Alphascreen assay
Summary of the method: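 AlphaScreen competition with a tetra-acetylated 21-mer histone H4 peptide as the competitor for the CBP bromodomain. IC50 was obtained by curve fitting of 10-point dose responses.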

CREB-binding protein [5] = molecular target: T1, CREB-binding protein; assay: Binding affinity to partial length human DNA-tagged CBP (R1081 to G1197 residues) expressed in bacterial expression system by qPCR analysis
Summary of the method: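 Competition-binding assay using DNA-tagged CBP bromodomain against an undisclosed proprietary ligand, with quantitative PCR read-out. KD was obtained by curve fitting of 12-point dose responses run in duplicate.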

Sequence of Histone acetyltransferase p300 (Homo sapiens) (Q09472 whole entry): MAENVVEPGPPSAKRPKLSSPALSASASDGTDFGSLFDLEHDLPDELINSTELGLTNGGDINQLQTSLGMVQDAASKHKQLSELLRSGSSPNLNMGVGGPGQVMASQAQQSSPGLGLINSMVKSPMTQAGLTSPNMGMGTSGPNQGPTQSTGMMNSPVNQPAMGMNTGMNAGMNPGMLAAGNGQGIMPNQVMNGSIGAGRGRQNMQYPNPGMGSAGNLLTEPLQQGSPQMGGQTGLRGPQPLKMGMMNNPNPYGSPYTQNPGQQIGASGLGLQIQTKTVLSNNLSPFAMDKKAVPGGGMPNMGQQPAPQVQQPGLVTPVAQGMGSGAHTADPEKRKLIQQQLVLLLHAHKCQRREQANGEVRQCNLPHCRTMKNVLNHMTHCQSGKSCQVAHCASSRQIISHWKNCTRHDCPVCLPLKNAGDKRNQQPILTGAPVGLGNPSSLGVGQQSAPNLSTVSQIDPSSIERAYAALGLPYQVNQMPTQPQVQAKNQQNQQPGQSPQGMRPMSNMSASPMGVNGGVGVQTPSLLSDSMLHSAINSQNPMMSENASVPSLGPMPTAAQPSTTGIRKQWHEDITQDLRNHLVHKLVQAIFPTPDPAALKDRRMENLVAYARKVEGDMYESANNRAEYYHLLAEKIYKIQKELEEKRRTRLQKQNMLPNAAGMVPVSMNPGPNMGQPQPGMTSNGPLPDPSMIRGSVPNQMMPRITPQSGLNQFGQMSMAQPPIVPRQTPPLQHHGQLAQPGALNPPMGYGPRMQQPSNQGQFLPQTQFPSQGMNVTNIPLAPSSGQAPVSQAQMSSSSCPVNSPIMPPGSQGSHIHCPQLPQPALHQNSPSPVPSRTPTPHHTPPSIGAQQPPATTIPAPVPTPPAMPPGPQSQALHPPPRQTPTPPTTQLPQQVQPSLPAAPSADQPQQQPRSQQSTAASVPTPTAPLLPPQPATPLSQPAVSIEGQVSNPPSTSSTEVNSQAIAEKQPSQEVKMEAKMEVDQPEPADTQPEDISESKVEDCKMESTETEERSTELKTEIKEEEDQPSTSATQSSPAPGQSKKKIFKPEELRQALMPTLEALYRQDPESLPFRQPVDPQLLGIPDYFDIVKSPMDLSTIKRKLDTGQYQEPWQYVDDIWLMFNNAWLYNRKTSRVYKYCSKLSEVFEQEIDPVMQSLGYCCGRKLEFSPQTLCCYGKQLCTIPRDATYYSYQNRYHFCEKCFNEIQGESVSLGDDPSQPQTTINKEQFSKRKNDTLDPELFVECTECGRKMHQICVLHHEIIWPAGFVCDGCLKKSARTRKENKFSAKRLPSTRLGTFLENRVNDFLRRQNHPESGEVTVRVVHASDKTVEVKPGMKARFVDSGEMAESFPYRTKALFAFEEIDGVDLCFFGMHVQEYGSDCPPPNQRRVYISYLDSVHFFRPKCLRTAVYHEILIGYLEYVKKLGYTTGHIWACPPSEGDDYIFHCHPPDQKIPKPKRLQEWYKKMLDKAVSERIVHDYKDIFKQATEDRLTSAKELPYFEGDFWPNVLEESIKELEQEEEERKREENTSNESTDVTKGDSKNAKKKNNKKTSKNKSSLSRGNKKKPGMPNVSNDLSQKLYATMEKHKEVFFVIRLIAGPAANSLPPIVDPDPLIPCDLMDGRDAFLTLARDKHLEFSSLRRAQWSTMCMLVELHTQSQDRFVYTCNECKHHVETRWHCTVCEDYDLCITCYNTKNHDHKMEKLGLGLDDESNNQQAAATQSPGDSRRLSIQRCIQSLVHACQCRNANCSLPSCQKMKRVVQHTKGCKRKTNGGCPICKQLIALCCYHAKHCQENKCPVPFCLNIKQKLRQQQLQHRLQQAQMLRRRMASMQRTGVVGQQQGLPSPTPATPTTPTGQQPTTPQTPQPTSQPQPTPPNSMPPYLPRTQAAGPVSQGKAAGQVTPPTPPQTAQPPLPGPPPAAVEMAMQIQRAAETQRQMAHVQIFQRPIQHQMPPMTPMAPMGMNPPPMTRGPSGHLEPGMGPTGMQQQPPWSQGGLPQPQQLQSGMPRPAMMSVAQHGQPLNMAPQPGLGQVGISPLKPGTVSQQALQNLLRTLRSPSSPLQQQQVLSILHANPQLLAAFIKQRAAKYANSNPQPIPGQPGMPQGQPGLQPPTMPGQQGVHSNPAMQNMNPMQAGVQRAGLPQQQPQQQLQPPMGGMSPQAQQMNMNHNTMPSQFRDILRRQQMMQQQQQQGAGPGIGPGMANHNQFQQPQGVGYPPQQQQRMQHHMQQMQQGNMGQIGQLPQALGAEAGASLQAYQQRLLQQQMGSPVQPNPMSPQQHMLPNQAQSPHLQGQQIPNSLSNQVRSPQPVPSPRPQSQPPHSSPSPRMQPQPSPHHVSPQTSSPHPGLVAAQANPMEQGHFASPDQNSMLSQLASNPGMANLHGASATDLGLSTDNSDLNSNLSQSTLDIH

residual activity (CREB-binding protein [1]) [%]	Structure (SMILES)	also measured
92	Cc1nnsc1Sc1ccccn1	
56	CC(=O)c1ccc(CC#N)s1	
92	Cc1nc2ccc(NS(C)(=O)=O)cc2o1	
74	CC(=O)Nc1ccc(SCC#N)cc1	
96	CNC(=O)c1ccc(C(F)(F)F)nc1	
93	CC(=O)c1ccc(O)c2[nH]c(=O)ccc12	
92	COC(=O)c1ccc(C(C)=O)cc1	
37	COc1cc(C(C)=O)ccc1N	ΔTm [2]: 2.6 °C; ΔTm (CREB-binding protein [3]): 2.4 °C
94	O=C(O)[C@@H]1CS[C@H](c2ccc(F)cc2)N1	
102	Cc1nnc2ccc(N3CCOCC3)nn12	
100	Cn1ncc2c1CCCC2=O	
98	O=c1[nH]c(=O)n([C@H]2C[C@H](O)[C@H](CO)O2)cc1F	
31	CC(=O)c1cn(C)c2ccccc12	ΔTm [2]: 2.6 °C; ΔTm (CREB-binding protein [3]): 2.9 °C
79	CCn1cnc2ccc(C(=O)OC)cc21	
34	COC(=O)c1ccc2[nH]c(=O)oc2c1	IC50 (CREB-binding protein [4]): 455 µM; Kd (CREB-binding protein [5]): 85 µM; ΔTm [2]: 1.4 °C; ΔTm (CREB-binding protein [3]): 2.3 °C
48	COc1ccc(-c2c[nH]nc2N)cc1OC	ΔTm [2]: -1.3 °C; ΔTm (CREB-binding protein [3]): -0.1 °C
100	CS(=O)(=O)NCc1ccc2c(c1)OCO2	
56	COC(=O)N1CCC(C(=O)O)CC1	
85	CCc1nnc2cccc(Cl)n12	
0.1	CNC(=O)c1cc(Br)c[nH]1	IC50 (CREB-binding protein [4]): 40 µM; Kd (CREB-binding protein [5]): 4 µM; ΔTm [2]: 7 °C; ΔTm (CREB-binding protein [3]): 7.3 °C
